Experimental data: ChEMBL document CHEMBL1955832, “Facile synthesis, characterization and pharmacological activities of 3,6-disubstituted 1,2,4-triazolo[3,4-b][1,3,4]thiadiazoles and 5,6-dihydro-3,6-disubstituted-1,2,4-triazolo[3,4-b][1,3,4]thiadiazoles” (2012)
Values after ≈ are worked out from the molar mass of the structure shown. Active and inactive are the calls of the source. No cut-off for these calls is given here.

Columns and labels:
Aspergillus fumigatus [1] = assay: Antifungal activity against Aspergillus fumigatus NCIM 902 at MIC after 3 to 4 days; assay type: functional
Mus musculus [2] = assay: Analgesic activity Wistar albino mouse assessed as tail withdrawal latency time at 100 mg/kg, po administered by intragastric tube after 180 mins (reference value: 1.363 +/- 0.1297 sec); assay type: functional
Mus musculus [3] = assay: Analgesic activity Wistar albino mouse assessed as tail withdrawal latency time at 100 mg/kg, po administered by intragastric tube after 120 mins (reference value: 1.363 +/- 0.1297 sec); assay type: functional
[4] = test system: Radical scavenging activity; assay: Antioxidant activity of the compound assessed as DPPH radical scavenging activity at 200 ug/ml after 20 mins; assay type: functional
How it was run: (§1)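 Compound dissolved in methylene dichloride at the stated concentration, mixed with 4 mL 0.1 mM methanolic DPPH, held 20 min at ambient temperature; absorbance read at 517 nm. Scavenging % = (A_DPPH − A_test)/A_DPPH × 100. Triplicate; ascorbic acid positive control.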

Klebsiella pneumoniae [5] = assay: Antibacterial activity against recultured Klebsiella pneumoniae after 16 to 18 hrs by serial dilution method; assay type: functional
How it was run: (§2)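 Serial drug dilutions in Mueller-Hinton broth adjusted to pH 5.0 with phosphate buffer, inoculated with standardized bacterial suspension, incubated 16–18 h at 37 °C; MIC taken as lowest concentration without conspicuous growth.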

[6] = test system: Trichophyton mentagrophytes; assay: Antifungal activity against recultured Trichophyton mentagrophytes by serial plate dilution method; assay type: functional
Aspergillus flavus [7] = assay: Antifungal activity against Aspergillus flavus NCIM 524 at MIC after 3 to 4 days; assay type: functional
Talaromyces marneffei [8] = assay: Antifungal activity against recultured Penicillium marneffei at MIC after 3 to 4 days; assay type: functional
[9] = test system: Trichophyton mentagrophytes; assay: Antifungal activity against recultured Trichophyton mentagrophytes at MIC after 3 to 4 days; assay type: functional
Staphylococcus aureus [10] = assay: Antibacterial activity against Staphylococcus aureus ATTC 25923 after 16 to 18 hrs by serial dilution method; assay type: functional; how it was run: as §2
Pseudomonas aeruginosa [11] = assay: Antibacterial activity against Pseudomonas aeruginosa ATTC 27853 at MIC after 3 to 4 days by disc diffusion method; assay type: functional
How it was run: (§3)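 Agar well diffusion: seeded agar plates dried 1 h at 37 °C, wells punched and filled with test compound at MIC level in DMSO; DMSO solvent control. Plates in triplicate, kept at 37 °C for 3–4 days; zone of inhibition read.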

Talaromyces marneffei [12] = assay: Antifungal activity against recultured Penicillium marneffei by serial plate dilution method; assay type: functional
Klebsiella pneumoniae [13] = assay: Antibacterial activity against recultured Klebsiella pneumoniae at MIC after 3 to 4 days by disc diffusion method; assay type: functional; how it was run: as §3
Escherichia coli [14] = assay: Antibacterial activity against Escherichia coli ATTC 25922 after 16 to 18 hrs by serial dilution method; assay type: functional; how it was run: as §2
Rattus norvegicus = assay: Antiinflammatory activity rat assessed as reduction of carrageenan-induced paw oedema at 100 mg/kg, po administered 30 mins before carrageenan challenge measured after 60 to 180 mins; assay type: functional, organism-based; parameters: dose 100 mg/kg
How it was run: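 Rats randomly assigned, 100 mg/kg orally as suspension in 1% carboxymethyl cellulose, 30 min before carrageenan injected into right hind paw. Paw thickness measured with vernier callipers at 60, 120 and 180 min. Diclofenac reference; mean ± SEM, n = 6, vs vehicle control.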

[15] = test system: Radical scavenging activity; assay: Antioxidant activity of the compound assessed as DPPH radical scavenging activity at 800 ug/ml after 20 mins; assay type: functional; how it was run: as §1
Staphylococcus aureus [16] = assay: Antibacterial activity against Staphylococcus aureus ATTC 25923 at MIC after 3 to 4 days by disc diffusion method; assay type: functional; how it was run: as §3
[17] = test system: Radical scavenging activity; assay: Antioxidant activity of the compound assessed as DPPH radical scavenging activity at 400 ug/ml after 20 mins; assay type: functional; how it was run: as §1
Pseudomonas aeruginosa [18] = assay: Antibacterial activity against Pseudomonas aeruginosa ATTC 27853 after 16 to 18 hrs by serial dilution method; assay type: functional; how it was run: as §2
Escherichia coli [19] = assay: Antibacterial activity against Escherichia coli ATTC 25922 at MIC after 3 to 4 days by disc diffusion method; assay type: functional; how it was run: as §3
Aspergillus fumigatus [20] = assay: Antifungal activity against Aspergillus fumigatus NCIM 902 by serial plate dilution method; assay type: functional
Aspergillus flavus [21] = assay: Antifungal activity against Aspergillus flavus NCIM 524 by serial plate dilution method; assay type: functional
Mus musculus [22] = assay: Analgesic activity Wistar albino mouse assessed as tail withdrawal latency time at 100 mg/kg, po administered by intragastric tube after 60 mins (reference value: 1.363 +/- 0.1297 sec); assay type: functional

SMILES | diameter of the inhibition zone (DIZ) (Aspergillus fumigatus [1]) | Time (Mus musculus [2]) | Time (Mus musculus [3]) | inhibition [4] | MIC (Klebsiella pneumoniae [5]) | MIC [6] | diameter of the inhibition zone (DIZ) (Aspergillus flavus [7]) | diameter of the inhibition zone (DIZ) (Talaromyces marneffei [8]) | diameter of the inhibition zone (DIZ) [9] | MIC (Staphylococcus aureus [10]) | diameter of the inhibition zone (DIZ) (Pseudomonas aeruginosa [11]) | MIC (Talaromyces marneffei [12]) | diameter of the inhibition zone (DIZ) (Klebsiella pneumoniae [13]) | MIC (Escherichia coli [14]) | Activity (Rattus norvegicus) | inhibition [15] | diameter of the inhibition zone (DIZ) (Staphylococcus aureus [16]) | inhibition [17] | MIC (Pseudomonas aeruginosa [18]) | diameter of the inhibition zone (DIZ) (Escherichia coli [19]) | also measured
COc1ccc(Br)c(-c2n[nH]c(=S)n2N)c1 | 16 mm | 2.338 s | 3.388 s | 52.7% | 20.8 µM (≈ 6.25 µg/mL) | 20.8 µM (≈ 6.25 µg/mL) | 16 mm | 16 mm | 16 mm | 41.5 µM (≈ 12.5 µg/mL) | 11 mm | 20.8 µM (≈ 6.25 µg/mL) | 16 mm | 20.8 µM (≈ 6.25 µg/mL) | Active | 67.5% | 11 mm | 56.8% | 41.5 µM (≈ 12.5 µg/mL) | 16 mm | MIC (Aspergillus fumigatus [20]): 20.8 µM (≈ 6.25 µg/mL); MIC (Aspergillus flavus [21]): 20.8 µM (≈ 6.25 µg/mL); Time (Mus musculus [22]): 3.463 s
COc1ccc(Br)c(-c2nnc3sc(-c4ccc([N+](=O)[O-])cc4)nn23)c1 | 16 mm | 2.663 s | 3.263 s | 62.9% | 28.9 µM (≈ 12.5 µg/mL) | 14.5 µM (≈ 6.25 µg/mL) | 16 mm | 16 mm | 16 mm | 28.9 µM (≈ 12.5 µg/mL) | 11 mm | 14.5 µM (≈ 6.25 µg/mL) | 11 mm | 28.9 µM (≈ 12.5 µg/mL) | Active | 71.9% | 11 mm | 68.1% | 28.9 µM (≈ 12.5 µg/mL) | 11 mm | MIC (Aspergillus fumigatus [20]): 14.5 µM (≈ 6.25 µg/mL); MIC (Aspergillus flavus [21]): 14.5 µM (≈ 6.25 µg/mL); Time (Mus musculus [22]): 3.375 s
COc1ccc(Br)c(-c2nnc3n2NC(c2cccc(Cl)c2)S3)c1 (stereo not drawn) | 11 mm | 2.235 s | 3.623 s | 35.9% | 29.5 µM (≈ 12.5 µg/mL) | 29.5 µM (≈ 12.5 µg/mL) | 11 mm | 11 mm | 11 mm | 29.5 µM (≈ 12.5 µg/mL) | 11 mm | 29.5 µM (≈ 12.5 µg/mL) | 11 mm | 29.5 µM (≈ 12.5 µg/mL) | Active | 62.5% | 11 mm | 44.7% | 29.5 µM (≈ 12.5 µg/mL) | 11 mm | MIC (Aspergillus fumigatus [20]): 29.5 µM (≈ 12.5 µg/mL); MIC (Aspergillus flavus [21]): 29.5 µM (≈ 12.5 µg/mL); Time (Mus musculus [22]): 3.546 s
COc1ccc(Br)c(-c2nnc3n2NC(c2ccc(Cl)cc2)S3)c1 (stereo not drawn) | 16 mm | 2.425 s | 3.563 s | 42.3% | 14.8 µM (≈ 6.25 µg/mL) | 16.1 µM (≈ 6.8 µg/mL) | 16 mm | 11 mm | 16 mm | 29.5 µM (≈ 12.5 µg/mL) | 16 mm | 16.1 µM (≈ 6.8 µg/mL) | 16 mm | 14.8 µM (≈ 6.25 µg/mL) | Active | 63.4% | 11 mm | 48.1% | 14.8 µM (≈ 6.25 µg/mL) | 16 mm | MIC (Aspergillus fumigatus [20]): 16.1 µM (≈ 6.8 µg/mL); MIC (Aspergillus flavus [21]): 16.1 µM (≈ 6.8 µg/mL); Time (Mus musculus [22]): 3.675 s
COc1ccc(Br)c(-c2nnc3n2NC(c2ccccc2Cl)S3)c1 (stereo not drawn) | 16 mm | 2.938 s | 3.25 s | 48% | 29.5 µM (≈ 12.5 µg/mL) | 29.5 µM (≈ 12.5 µg/mL) | 16 mm | 11 mm | 11 mm | 14.8 µM (≈ 6.25 µg/mL) | 11 mm | 29.5 µM (≈ 12.5 µg/mL) | 11 mm | 29.5 µM (≈ 12.5 µg/mL) | Active | 62.7% | 16 mm | 51.8% | 29.5 µM (≈ 12.5 µg/mL) | 11 mm | MIC (Aspergillus fumigatus [20]): 14.8 µM (≈ 6.25 µg/mL); MIC (Aspergillus flavus [21]): 14.8 µM (≈ 6.25 µg/mL); Time (Mus musculus [22]): 3.6 s
COc1ccc(Br)c(-c2nnc3sc(-c4ccc(N)cc4)nn23)c1 | 11 mm | 2.425 s | 3.563 s | 60.3% | 31.1 µM (≈ 12.5 µg/mL) | 15.5 µM (≈ 6.25 µg/mL) | 11 mm | 11 mm | 16 mm | 31.1 µM (≈ 12.5 µg/mL) | 16 mm | 31.1 µM (≈ 12.5 µg/mL) | 11 mm | 31.1 µM (≈ 12.5 µg/mL) | Active | 75.9% | 11 mm | 68% | 15.5 µM (≈ 6.25 µg/mL) | 11 mm | MIC (Aspergillus fumigatus [20]): 31.1 µM (≈ 12.5 µg/mL); MIC (Aspergillus flavus [21]): 31.1 µM (≈ 12.5 µg/mL); Time (Mus musculus [22]): 3.675 s
